Shown are actives, neighbours in structure and some others; about 6.1% of the full set was active somewhere.
hDAT+cocaine: changed human dopamine transporter uptake under cocaine IC80; B-score at 10 µM; Q01959; LLC-PK1 hDAT cells, [14C]-dopamine uptake with cocaine IC80; actives deviate in either direction; 110,000 tested, 1.3% active; AID 449768;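 active = Z score or B-score, a plate-position-corrected score, falls beyond the plate's 99.7% confidence bounds, in either direction; inactive = both scores lie inside the 99.7% bounds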;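 also: scored against the spread of the other compound wells on the same plate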
Target sequence (Q01959 whole entry, looked up): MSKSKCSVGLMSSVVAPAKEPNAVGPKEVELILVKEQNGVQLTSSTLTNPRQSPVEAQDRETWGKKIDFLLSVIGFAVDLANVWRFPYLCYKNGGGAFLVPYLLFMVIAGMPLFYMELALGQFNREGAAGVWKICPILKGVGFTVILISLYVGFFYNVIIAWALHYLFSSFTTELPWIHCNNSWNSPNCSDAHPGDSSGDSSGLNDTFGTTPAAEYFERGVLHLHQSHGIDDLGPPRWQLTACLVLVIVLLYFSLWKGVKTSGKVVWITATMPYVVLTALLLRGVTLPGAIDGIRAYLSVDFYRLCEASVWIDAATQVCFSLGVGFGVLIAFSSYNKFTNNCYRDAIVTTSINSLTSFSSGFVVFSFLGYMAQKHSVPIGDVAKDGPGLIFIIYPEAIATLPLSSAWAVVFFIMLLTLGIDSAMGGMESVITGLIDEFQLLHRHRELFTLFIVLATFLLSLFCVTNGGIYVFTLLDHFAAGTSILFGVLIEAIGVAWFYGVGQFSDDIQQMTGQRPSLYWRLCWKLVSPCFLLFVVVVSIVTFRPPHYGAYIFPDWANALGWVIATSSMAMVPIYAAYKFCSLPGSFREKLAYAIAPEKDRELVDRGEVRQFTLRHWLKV
RAM network inh: inhibitors of the yeast RAM network; 190,000 tested, 1.8% active; AID 868; S. cerevisiae dse1pr::URA3 reporter, 5-FOA growth OD615, 2 d; analog-sensitive cbk1-as2 kinase mutant strain; inhibition, % at 50 µM;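 active = inhibition above a set limit, 3 SD over mean compound inhibition, cut at about 8.4% in these data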;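 also: 0% = DMSO-only wells with no growth and 100% = 10 µM 1-NA-PP1 full growth; inhibition rescues growth on 5-FOA so higher OD means more RAM inhibition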
Measles CPE: protection of cells from measles virus | Measles virus-infected cells, CPE protection, absorbance | protection (pct of control), % at 4 µM | 140,000 tested, 1.5% active; in the data active = protection mostly above about 24%, no sharp cut-off; inactive = mostly below about 26%
Yeast life ext: extends the lifespan of yeast | 130,000 tested, 0.68% active | S. cerevisiae growth with nicotinamide, OD615; deaD strain in restrictive glucose medium | inhibition of the nicotinamide effect, % at 10 µM;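 active = inhibition above a set limit, placed 3 SD over the median of all compounds, cut at about 26% in these data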;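 also: 0% = nicotinamide-treated wells and 100% = cells grown without nicotinamide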
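Test system: DeaD-strain S. cerevisiae / Buffer or medium: restrictive glucose medium / Also added: nicotinamide 1.5 mM / Doses: one concentration, 10 µM, DMSO 0.25% / Schedule: 48 h at 30 °C / Signal: OD615 measurement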
WT yeast gro inh: growth inhibition of WT yeast, mitochondrial fusion screen; mitochondrial fusion phenotypic screen, WT strain; inhibition, % at 10 µM; 190,000 tested, 2.1% active; in the data active = inhibition above about 58%; tested in S. cerevisiae
Yeast growth inh: chemicals that inhibit yeast BB579 growth in restrictive medium (lifespan-shortening candidates); S. cerevisiae BB579 growth, OD615, 48 h; inhibition, % at 10 µM; 140,000 tested, 0.51% active; AID 804;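 active = inhibition above a set limit, 3 SD over the mean compound inhibition, cut at about 44% in these data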
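Detection: OD615 turbidity measurement; Material: Saccharomyces cerevisiae DeaD strain BB579, replicative lifespan model yeast; Timing: 48 h exposure, 30 °C; Doses: single 10 µM dose; Medium: CSMM-D restrictive synthetic medium containing dextrose (glucose); Controls: amphotericin B at 10 µg/mL as positive control.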
* marks the source's active call; other numbers are inactive results; . = no result shown.

SMILES	hDAT+cocaine	RAM network inh	Measles CPE	Yeast life ext	WT yeast gro inh	Yeast growth inh
CCOC(=O)Cc1nnc(NC(=O)COc2ccc(OC)cc2)s1	-1.79	1.9	22.7*	-9.1	-2.1	-28.4
COc1cccc(N(C(=O)CCl)C(C(=O)NCCc2ccccc2)c2cccs2)c1 (stereo unspecified)	.	9.2*	0.7	4.8	3.7	-31.8
CC(C)c1ccc(-c2c(C#N)c(N)nc(SCC(=O)N3CCCCC3)c2C#N)cc1	0.0432	4.2	33.1*	4.4	1.0	11.8
CCOC(=O)N1CCC(=C2c3ccc(Cl)cc3CCc3cccnc32)CC1	2.34	1.0	12.3	33.4*	57.3	-55.7
Cc1ccnc(NC(=O)c2c(-c3ccccc3Cl)noc2C)c1	.	3.5	24.0*	-0.4	-1.1	3.8
CC(=O)N1N=C(c2cccc([N+](=O)[O-])c2)OC1c1cccc(Br)c1 (stereo unspecified)	.	1.4	.	.	66.0*	.
CCc1cc(-c2n[nH]c(=S)n2N)n(C)n1	-0.136	0.2	21.4	-3.3	-13.1	22.8
CCOC(=O)c1ccc(NC(=S)N2CCSC2c2ccc(Cl)cc2)cc1 (stereo unspecified)	.	4.7	3.0	-0.3	59.8*	-11.7
CCN(CC)S(=O)(=O)c1ccc(C)c(C(=O)Oc2cccc(-c3cnc4ccccc4n3)c2)c1	.	9.3*	3.4	-2.7	-18.0	-51.9
COc1ccc(-c2nnc3n(CCc4ccccc4)c(=O)c4ccccc4n23)c(OC)c1	.	4.5	18.6	-3.2	98.2*	-23.9
Cc1cc(C)n(-c2ccc(C(=O)Nc3ccc4c(c3)OCO4)cc2)n1	1.14	0.7	3.1	-13.6	6.4	-7.0
Cc1cc(NC(=O)CCN2C(=O)C3C4C=CC(C4)C3C2=O)c2ccccc2n1 (stereo unspecified)	-0.938	2.3	45.4*	-9.9	-9.7	-24.8
CC(C)Cn1c(=O)c2ccccc2c2ccccc2c1=O	0.0256	1.4	4.1	-5.8	31.4	-8.8
C/C(=N\N(Cc1ccccc1)c1ccccc1)c1cccnc1	.	0.0	.	.	38.7	.
CCOC(=O)c1sc(NC(=O)CSc2n[nH]c(-c3ccccc3)n2)c(C#N)c1C	.	2.1	10.9	0.4	77.4*	-27.4
Cc1ccc(NC(=O)c2c(C)noc2C)cc1	0.364*	0.9	4.2	-13.5	10.7	-29.5
COc1nc(OC)nc(N2CCC(C(=O)NCC3CCCCC3)CC2)n1	-0.0776	2.8	3.9	-4.7	-11.8	-27.4
COc1ccc(OC)c(N(CC(=O)N2CCN(c3cc(Cl)ccc3C)CC2)S(C)(=O)=O)c1	0.0398	3.0	14.3	-12.5	4.3	1.0
CCC(C)NC(=O)c1ccccc1NC(=O)CN(c1ccc(OC)cc1)S(C)(=O)=O (stereo unspecified)	-1.3	0.1	2.4	-7.2	4.3	-47.0
CCCOc1ccc(-c2nc(C#N)c(N3CCC(C(N)=O)CC3)o2)cc1	0.0112	1.7	8.8	-9.2	94.2*	-35.0
CCOc1ccccc1-n1c(CN2CCN(C(=O)c3ccco3)CC2)nc2ccccc2c1=O	.	1.1	26.8	-15.3	69.9*	-47.3
Cc1ccccc1NC(=O)N1CCCC(c2nc(-c3ccc(F)cc3)no2)C1 (stereo unspecified)	3.05*	2.0	16.1	-14.1	4.5	-14.8
O=C(COc1ccc(/C=N/NC(=O)C(=O)N2CCCCCC2)cc1)Nc1ccccc1Cl	.	-1.4	8.5	-4.7	-2.0	2.1
COC(=O)/C(=C\c1c[nH]c2ccccc12)NC(C)=O	0.563	-0.5	11.8	-18.4	18.4	3.8
CCN(CC)c1ccc(/C=N/NC(=O)c2c(Cl)cnn2C)c(O)c1	.	1.0	14.7	2.4	-7.4	-42.0
SMILES	hDAT+cocaine	RAM network inh	Measles CPE	Yeast life ext	WT yeast gro inh	Yeast growth inh
COC(=O)C1=NN(c2ccccc2)C2(S1)SC(C(C)=O)=C(C)N2c1ccccc1 (stereo unspecified)	-0.54	0.5	10.2	-8.3	44.1	-30.1
CCO/C=C1/C(=O)N(Cc2ccccc2)C(=O)c2ccccc21	.	-1.5	2.9	32.1*	-18.0	13.3
Cc1nc(SCC(=O)NC(=O)NC2CCCCC2)nc(C)c1C	.	2.1	.	.	10.6	.
O=C(c1ccco1)N1CCN(CCCCOc2cccc3ccccc23)CC1	.	-0.4	26.6*	-1.5	38.9	-16.8
N#Cc1cc(C(=O)c2cc(Cl)ccc2O)cn(-c2ccccc2)c1=O	.	2.2	10.3	5.4	19.9	-23.0
O=Cc1sc(N2CCOCC2)nc1-c1ccccc1	.	1.1	.	.	-2.5	.
Cc1cc(C(=O)COC(=O)c2ccc(Br)o2)c(C)n1Cc1ccco1	.	10.3*	.	.	40.1	.
CCN(CC)c1ccc(NC(=O)CN2CCN(c3ccc(F)cc3)CC2)cc1	-1.31	0.9	9.9	-3.6	.	-13.4
CCc1ccc(C(C(=O)NCc2ccc(OC)cc2)N(CCOC)C(=O)Cc2cccs2)cc1 (stereo unspecified)	-0.332	6.4	4.0	-14.1	-1.1	-10.4
CC(C)(C)n1ncc2c(=O)n(Cc3cccc(Cl)c3)cnc21	.	0.2	.	.	-14.3	.
O=C(O)CC1(CC(=O)Nc2ccc(Br)cc2)CCCCC1	.	-0.7	.	.	-17.0	.
Cc1ccccc1NC(=S)N(Cc1cccnc1)Cc1ccccc1Cl	.	0.4	.	.	6.0	.
O=C(Nc1nc(-c2ccccn2)cs1)c1ccc(Cl)s1	1.51	-1.2	-0.2	-13.1	66.5	95.5*
CC(C)(C)NC(=O)C(=O)NNC(=O)c1cccc(F)c1	.	0.4	.	.	-10.6	.
C/C(CCc1oc2ccc(Cl)cc2c1-c1ccc(C)o1)=N\O	0.276	9.4*	11.7	.	11.8	-27.6
COc1ccccc1NC(=S)N(Cc1cccs1)C1CCCC1	.	0.1	.	.	74.9*	.
CC(=O)c1c(Nc2ccc3c(c2)OCCO3)oc(C)cc1=O	-1.12	-0.7	18.4	27.2*	11.6	0.5
S=c1[nH]nc(COc2ccc3ccccc3c2)o1	0.0666	-2.5	5.3	.	-7.7	18.5
Cc1ccc2nc(-c3ccncc3)cc(-c3ccccc3)c2c1	-0.165	-0.5	3.4	-21.6	13.6	3.0
CCN1CCN(c2cc(N3CCc4ccccc4C3)c(F)cc2[N+](=O)[O-])CC1	.	0.1	8.4	-6.4	81.5*	-18.7
COc1ccc(-c2nc3n(c(=O)c2C#N)CCCS3)cc1	-0.676	2.5	11.3	-25.3	75.5*	-37.8
CCCCn1c(/N=C/c2ccccc2NS(=O)(=O)c2ccc(C)cc2)nc2ccccc21	.	0.2	0.5	68.2*	26.4	-37.6
COc1ccc(-c2cc(=O)c3cc(OC)ccc3o2)cc1	.	-0.1	.	.	14.5	.
CCn1ncc(Br)c1C(=O)Nc1sc2c(c1C(N)=O)CCC2	-0.253	1.5	33.4*	-18.0	13.9	-14.4
COc1ccc(CC(=O)OCC(=O)NCc2ccc(Cl)cc2)cc1	.	-0.5	.	.	15.5	.
